Data published in ChEMBL document CHEMBL4715780, “Biological evaluation of tetracationic compounds based on two 1,4-diazabicyclo[2.2.2]octane moieties connected by different linkers” (Bioorg Med Chem, 2016).

Assays:
Staphylococcus aureus [1] = assay: Bactericidal activity against […] Staphylococcus aureus ATCC 25923 assessed as colony forming unit at 1.25 ug/ml measured at 22 hrs by time kill assay (reference value: 2.9 x 10^9 CFU/ml); assay type: functional; conditions: dose 1.25 µg/ml
Method in brief: (§1)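 S. aureus overnight culture was adjusted in MHB to ~8 × 10⁵ CFU/mL. Compound was added and the mixture incubated at 37 °C with shaking (580 rpm) for 22 h. Aliquots were plated for colony counts at 2, 4, 6, 8 and 22 h, with a quantification limit of 100 CFU/mL. Runs were done in triplicate.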

Staphylococcus aureus [2] = assay: Antibacterial activity against methicillin-resistant Staphylococcus aureus CEMTC 675 assessed as concentration required to inhibit visible growth by CLSI protocol based serial microdilution method; assay type: functional
Staphylococcus aureus [3] = assay: Bactericidal activity against […] Staphylococcus aureus ATCC 25923 assessed as colony forming unit at 2.5 ug/ml measured at 8 hrs by time kill assay (reference value: 2.7 x 10^8 CFU/ml); assay type: functional; conditions: dose 2.5 µg/ml; method in brief: as §1
Pseudomonas aeruginosa [4] = assay: Bactericidal activity against Pseudomonas aeruginosa ATCC 9027 assessed as colony forming unit at 5 ug/ml measured at 6 hrs by time kill assay (reference value: 10^8 CFU/ml); assay type: functional; conditions: dose 5 µg/ml
Method in brief: (§2)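 Overnight Pseudomonas aeruginosa culture adjusted in Mueller–Hinton broth to about 2.5 × 10⁵ CFU/mL. Compound added at 2.5, 5 or 10 µg/mL, then incubated at 37 °C with shaking (580 rpm) for 22 h. Viable colonies counted on plates at 2, 4, 6, 8 and 22 h. Quantification limit 100 CFU/mL; triplicate.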

Staphylococcus aureus [5] = assay: Antibacterial activity against methicillin-resistant Staphylococcus aureus CEMTC 1850 assessed as bacterial growth inhibition by CLSI protocol based serial microdilution method; assay type: functional
Staphylococcus aureus [6] = assay: Bactericidal activity against […] Staphylococcus aureus ATCC 25923 assessed as colony forming unit at 2.5 ug/ml measured at 2 hrs by time kill assay (reference value: 10^6 CFU/ml); assay type: functional; conditions: dose 2.5 µg/ml; method in brief: as §1
Staphylococcus aureus [7] = assay: Bactericidal activity against […] Staphylococcus aureus ATCC 25923 assessed as colony forming unit at 5 ug/ml measured at 2 hrs by time kill assay (reference value: 10^6 CFU/ml); assay type: functional; conditions: dose 5 µg/ml; method in brief: as §1
Staphylococcus aureus [8] = assay: Antibacterial activity against methicillin-resistant Staphylococcus aureus CEMTC 1733 assessed as concentration required to inhibit visible growth by CLSI protocol based serial microdilution method; assay type: functional
Pseudomonas aeruginosa [9] = assay: Bactericidal activity against Pseudomonas aeruginosa ATCC 9027 assessed as reduction in colony forming unit at 5 ug/ml measured at 2 hrs by time kill assay relative to control; assay type: functional; design: scale not given: the % may be the effect or the level left; conditions: dose 5 µg/ml; method in brief: as §2
Staphylococcus aureus [10] = assay: Antibacterial activity against methicillin-resistant Staphylococcus aureus CEMTC 1850 assessed as concentration required to inhibit visible growth by CLSI protocol based serial microdilution method; assay type: functional
Pseudomonas aeruginosa [11] = assay: Bactericidal activity against Pseudomonas aeruginosa ATCC 9027 assessed as reduction in colony forming unit at 2.5 ug/ml measured at 22 hrs by time kill assay relative to control; assay type: functional; design: scale not given: the % may be the effect or the level left; conditions: dose 2.5 µg/ml; method in brief: as §2
Escherichia coli = assay: Antibacterial activity against Escherichia coli ATCC 25922 assessed as bacterial growth inhibition by CLSI protocol based serial microdilution method; assay type: functional
[12] = Selectivity index, ratio of CC50 for HEK293T cells assessed as reduction in cell viability measured after 24 hrs by MTT assay to MIC for Enterococcus faecalis ATCC 51299 assessed as bacterial growth inhibition by CLSI protocol based serial microdilution method; assay type: toxicity; conditions: human, read-out: Selectivity Index
Pseudomonas aeruginosa [13] = assay: Bactericidal activity against Pseudomonas aeruginosa ATCC 9027 assessed as reduction in colony forming unit at 10 ug/ml measured at 4 hrs by time kill assay relative to control; assay type: functional; design: scale not given: the % may be the effect or the level left; conditions: dose 10 µg/ml; method in brief: as §2
[14] = Cytotoxicity against HEK293T cells assessed as reduction in cell viability measured after 24 hrs by MTT assay; assay type: cell-based, HEK-293T; conditions: human
Method in brief: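 HEK293T or MCF-7 cells in IMDM with 10% FBS, seeded at 20,000 per well and grown overnight. Compounds at […] in fresh medium for 24 h at 37 °C, 5% CO₂. MTT then added for 4 h, precipitate dissolved overnight in SDS-HCl, absorbance read at 570 nm. Viability expressed relative to untreated cells, giving CC₅₀. Duplicate wells, at least two independent repeats.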

Staphylococcus aureus [15] = assay: Antibacterial activity against methicillin-resistant Staphylococcus aureus CEMTC 1732 assessed as bacterial growth inhibition by CLSI protocol based serial microdilution method; assay type: functional
[16] = Selectivity index, ratio of CC50 for HEK293T cells assessed as reduction in cell viability measured after 24 hrs by MTT assay to MIC for Proteus vulgaris ATCC 6380 assessed as bacterial growth inhibition by CLSI protocol based serial microdilution method; assay type: toxicity; conditions: human, read-out: Selectivity Index
Pseudomonas aeruginosa [17] = assay: Bactericidal activity against Pseudomonas aeruginosa ATCC 9027 assessed as reduction in colony forming unit at 2.5 ug/ml measured at 8 hrs by time kill assay relative to control; assay type: functional; design: scale not given: the % may be the effect or the level left; conditions: dose 2.5 µg/ml; method in brief: as §2
Pseudomonas aeruginosa [18] = assay: Bactericidal activity against Pseudomonas aeruginosa ATCC 9027 assessed as reduction in colony forming unit at 5 ug/ml measured at 8 hrs by time kill assay relative to control; assay type: functional; design: scale not given: the % may be the effect or the level left; conditions: dose 5 µg/ml; method in brief: as §2
Pseudomonas aeruginosa [19] = assay: Bactericidal activity against Pseudomonas aeruginosa ATCC 9027 assessed as colony forming unit at 2.5 ug/ml measured at 4 hrs by time kill assay (reference value: 1.2 x 10^7 CFU/ml); assay type: functional; conditions: dose 2.5 µg/ml; method in brief: as §2
Pseudomonas aeruginosa [20] = assay: Bactericidal activity against Pseudomonas aeruginosa ATCC 9027 assessed as reduction in colony forming unit at 2.5 ug/ml measured at 2 hrs by time kill assay relative to control; assay type: functional; design: scale not given: the % may be the effect or the level left; conditions: dose 2.5 µg/ml; method in brief: as §2
Pseudomonas aeruginosa [21] = assay: Bactericidal activity against Pseudomonas aeruginosa ATCC 9027 assessed as colony forming unit at 2.5 ug/ml measured at 2 hrs by time kill assay (reference value: 3.6 x 10^5 CFU/ml); assay type: functional; conditions: dose 2.5 µg/ml; method in brief: as §2
Salmonella typhimurium = assay: Antibacterial activity against Salmonella enterica ATCC 14028 assessed as bacterial growth inhibition by CLSI protocol based serial microdilution method; assay type: functional, Salmonella enterica subsp. enterica serovar Typhimurium
Pseudomonas aeruginosa [22] = assay: Bactericidal activity against Pseudomonas aeruginosa ATCC 9027 assessed as reduction in colony forming unit at 2.5 ug/ml measured at 4 hrs by time kill assay relative to control; assay type: functional; design: scale not given: the % may be the effect or the level left; conditions: dose 2.5 µg/ml; method in brief: as §2
Enterococcus faecalis = assay: Antibacterial activity against Enterococcus faecalis ATCC 51299 assessed as concentration required to inhibit visible growth by CLSI protocol based serial microdilution method; assay type: functional
Pseudomonas aeruginosa [23] = assay: Bactericidal activity against Pseudomonas aeruginosa ATCC 9027 assessed as reduction in colony forming unit at 10 ug/ml measured at 22 hrs by time kill assay relative to control; assay type: functional; design: scale not given: the % may be the effect or the level left; conditions: dose 10 µg/ml; method in brief: as §2
Staphylococcus aureus [24] = assay: Antibacterial activity against […] Staphylococcus aureus ATCC 25923 assessed as concentration required to inhibit visible growth by CLSI protocol based serial microdilution method; assay type: functional
Proteus vulgaris = assay: Antibacterial activity against Proteus vulgaris ATCC 6380 assessed as concentration required to inhibit visible growth by CLSI protocol based serial microdilution method; assay type: functional
Staphylococcus aureus [25] = assay: Bactericidal activity against […] Staphylococcus aureus ATCC 25923 assessed as colony forming unit at 1.25 ug/ml measured at 6 hrs by time kill assay (reference value: 1.2 x 10^6 CFU/ml); assay type: functional; conditions: dose 1.25 µg/ml; method in brief: as §1
Pseudomonas aeruginosa [26] = assay: Bactericidal activity against Pseudomonas aeruginosa ATCC 9027 assessed as colony forming unit at 5 ug/ml measured at 22 hrs by time kill assay (reference value: 1.7 x 10^9 CFU/ml); assay type: functional; conditions: dose 5 µg/ml; method in brief: as §2

Structure (SMILES) | Activity (Staphylococcus aureus [1]) | MBC (Staphylococcus aureus [2]) | Activity (Staphylococcus aureus [3]) | Activity (Pseudomonas aeruginosa [4]) | MIC (Staphylococcus aureus [5]) | Activity (Staphylococcus aureus [6]) | Activity (Staphylococcus aureus [7]) | MBC (Staphylococcus aureus [8]) | Activity (Pseudomonas aeruginosa [9]) | MBC (Staphylococcus aureus [10]) | Activity (Pseudomonas aeruginosa [11]) | MIC (Escherichia coli) | selectivity ratio at 24 h [12] | Activity (Pseudomonas aeruginosa [13]) | CC50 at 24 h [14] | MIC (Staphylococcus aureus [15]) | selectivity ratio at 24 h [16] | Activity (Pseudomonas aeruginosa [17]) | Activity (Pseudomonas aeruginosa [18]) | Activity (Pseudomonas aeruginosa [19]) | further results
CCCCCCCCCCCC[N+]12CC[N+](CCC[N+]34CC[N+](CCCCCCCCCCCC)(CC3)CC4)(CC1)CC2 | <100 CFU/ml | 1 µg/mL | <100 CFU/ml | <100 CFU/ml | 1 µg/mL | 330 CFU/ml | <100 CFU/ml | 1 µg/mL | >=99.9% | 1 µg/mL | >=99.9% | 1.6 µg/mL | 4 | >=99.9% | 6.5 µg/mL | 0.5 µg/mL | < 1 | >=99.9% | >=99.9% | <100 CFU/ml | Activity (Pseudomonas aeruginosa [20]): >=99.9%; Activity (Pseudomonas aeruginosa [21]): 330 CFU/ml; MIC (Salmonella typhimurium): 1.6 µg/mL; Activity (Pseudomonas aeruginosa [22]): >=99.9%; MBC (Enterococcus faecalis): 3.1 µg/mL; Activity (Pseudomonas aeruginosa [23]): >=99.9%; MBC (Staphylococcus aureus [24]): 1.2 µg/mL; MBC (Proteus vulgaris): > 100 µg/mL; Activity (Staphylococcus aureus [25]): <100 CFU/ml; Activity (Pseudomonas aeruginosa [26]): <100 CFU/ml
CCCCCCCCCCCC[N+]12CC[N+](Cc3ccccc3C[N+]34CC[N+](CCCCCCCCCCCC)(CC3)CC4)(CC1)CC2 | <100 CFU/ml | 1 µg/mL | <100 CFU/ml | <100 CFU/ml | 0.5 µg/mL | 1000 CFU/ml | <100 CFU/ml | 1 µg/mL | >=99.9% | 1 µg/mL | >=99.9% | 1.6 µg/mL | 5 | >=99.9% | 4 µg/mL | 0.5 µg/mL | < 1 | >=99.9% | >=99.9% | 1300 CFU/ml | Activity (Pseudomonas aeruginosa [20]): >=90%; Activity (Pseudomonas aeruginosa [21]): 6800 CFU/ml; MIC (Salmonella typhimurium): 16 µg/mL; Activity (Pseudomonas aeruginosa [22]): >=99.9%; MBC (Enterococcus faecalis): 1.6 µg/mL; Activity (Pseudomonas aeruginosa [23]): >=99.9%; MBC (Staphylococcus aureus [24]): 1.2 µg/mL; MBC (Proteus vulgaris): > 100 µg/mL; Activity (Staphylococcus aureus [25]): <100 CFU/ml; Activity (Pseudomonas aeruginosa [26]): <100 CFU/ml
